ChEMBL document CHEMBL4480417, “Methylsulfonylated Polyketides Produced by Neosartorya udagawae HDN13-313 via Exogenous Addition of Small Molecules” (J Nat Prod, 2019)
Activity calls are given as the source filed them. No cut-off for these calls is given here.

Legend:
HL-60 = experiment: Cytotoxicity against human HL60 cells at 30 uM after 72 hrs by MTT assay; type: cell-based; conditions: hl-60, 72 h
HCT-116 = experiment: Cytotoxicity against human HCT116 cells at 30 uM after 72 hrs by MTT assay; type: cell-based; conditions: hct-116, 72 h
K562 = experiment: Cytotoxicity against human K562 cells at 30 uM after 72 hrs by MTT assay; type: cell-based; conditions: k562, 72 h
HeLa = experiment: Cytotoxicity against human HeLa cells at 30 uM after 72 hrs by MTT assay; type: cell-based
HepG2 = experiment: Lipid lowering activity in human HepG2 cells assessed as reduction in oleic acid-induced lipid accumulation at 10 uM after 24 hrs by oil red O staining based spectrophotometric method; type: functional, cell-based
In short: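 HepG2 cells in log phase seeded at 1.2 × 10^4 cells/well, grown 12 h to 70–80% confluence, then serum-starved 12 h in serum-free DMEM. Oleic acid added (final 80 μM) with test agent or simvastatin (final 10 μM), 24 h. Blank: DMEM only; OA alone as negative control. Cells fixed in 4% paraformaldehyde, rinsed with 60% 2-propanol, stained with 0.3% Oil Red O for 1 h, dye dissolved in DMSO, OD 358 nm; ≥3 experiments, mean ± SEM.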

Row | Structure (SMILES) | Activity (HL-60) | Activity (HCT-116) | Activity (K562) | Activity (HeLa) | Activity (HepG2)
1 | COc1c(O)ccc2c(=O)oc3cc(CO)cc(O)c3c(=O)c12 | Non-Toxic | Non-Toxic | Non-Toxic | Non-Toxic | –
2 | CCC(C)(C)C(=O)O[C@H]1C[C@@H](C)C=C2C=C[C@H](C)[C@H](CC[C@@H]3C[C@@H](O)CC(=O)O3)[C@H]21 | – | – | – | – | Active
3 | COc1cc(S(C)(=O)=O)cc2c(=O)oc3cc(CO)cc(O)c3c(=O)c12 | Non-Toxic | Non-Toxic | Non-Toxic | Non-Toxic | Active
4 | COc1c(O)c(O)c(C)c(S(C)(=O)=O)c1O | Non-Toxic | Non-Toxic | Non-Toxic | Non-Toxic | –
